Rows were chosen to be rich in hits. Some 3.5% of all compounds tested hit in one or more screens of this group.
MrgX1 agonist: human MrgX1 receptor agonism, primary screen | Q96LB2 | MrgX1-HEK293 cells, Fluo-4 calcium fluorescence, agonist mode; stronger effect = higher value | B-score at 10 µM | 310,000 tested, 0.44% active | AID 588627;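 active = calcium response B-score plate-corrected fluorescence ratio at least 3 library SD, with starting fluorescence B-score inside 5 SD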
Target sequence (Q96LB2 whole entry, looked up): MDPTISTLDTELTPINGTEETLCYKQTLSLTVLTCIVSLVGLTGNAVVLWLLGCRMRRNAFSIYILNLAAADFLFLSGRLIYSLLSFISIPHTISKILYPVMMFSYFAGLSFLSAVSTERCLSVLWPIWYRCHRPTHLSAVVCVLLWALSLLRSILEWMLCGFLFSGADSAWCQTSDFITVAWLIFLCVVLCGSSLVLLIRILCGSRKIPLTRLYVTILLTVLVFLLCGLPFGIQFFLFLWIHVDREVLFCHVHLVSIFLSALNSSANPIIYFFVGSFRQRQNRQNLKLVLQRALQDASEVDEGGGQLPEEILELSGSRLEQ
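Material: HEK293 cells stably expressing human MrgX1 receptor | Quantity: 15,000 cells per well | Times: Cells plated overnight, dye loaded 0.5 h 37 °C, 0.5 h room temperature | Measured by: Kinetic Fluo-4 NW fluorescence of intracellular calcium | Control set: Positive and negative controls per plate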
RGS4 inh: human RGS4 inhibition. HEK293 M3R/RGS4 inducible, Fluo-4 calcium flux; stronger effect = higher value; triggered by carbachol at its EC20. B-score at 10 µM. 310,000 tested, 0.45% active. AID 463165;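 active = B-score, a plate-corrected calcium signal, over three deviations above library mean, with baseline fluorescence within five deviations of library mean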;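 note: RGS4 expression induced by doxycycline in cells with stable M3 receptor; B-score is computed from the integrated fluorescence ratio over baseline after carbachol; higher B-score means a larger calcium signal and so more RGS4 inhibition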
Target sequence (P49798 whole entry, looked up): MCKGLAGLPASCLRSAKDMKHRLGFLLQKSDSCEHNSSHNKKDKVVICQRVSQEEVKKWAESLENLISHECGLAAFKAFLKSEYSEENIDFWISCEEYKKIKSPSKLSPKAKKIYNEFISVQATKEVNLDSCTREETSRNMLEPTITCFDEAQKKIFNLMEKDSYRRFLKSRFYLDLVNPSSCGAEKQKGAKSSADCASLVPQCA
MrgX1 antagonist: human MrgX1 receptor antagonism, primary screen; B-score at 10 µM; 310,000 tested, 1.3% active; MRGX1-HEK293 calcium flux, Fluo-4, BAM8-22 antagonism; stronger effect = lower value; Q96LB2;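 active = calcium-response B-score plate-corrected more than 3 library SD below zero, starting fluorescence within 5 deviations, no agonist response on first addition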;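 note: peak minus trough fluorescence over baseline after final BAM8-22 challenge near maximal dose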
RGS4 act: RGS4 potentiation or activation; HEK293 M3R/inducible RGS4, carbachol calcium flux Fluo4; stronger effect = lower value; B-score at 10 µM; 310,000 tested, 0.92% active; AID 463111;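 active = B-score of the integrated calcium signal more than 4 SD below the library mean, with starting fluorescence not abnormally high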;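 note: negative B-score means reduced calcium response which marks RGS4 activation or potentiation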
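Material: Inducible-RGS4 HEK293 cells carrying M3 receptor; also added: carbachol at ECmax as muscarinic agonist stimulus; incubation: compound preincubation 20 min at room temperature before agonist; signal: Fluo4-AM (2 µM) calcium-flux fluorescence, kinetic read; measure: integrated calcium ratio converted to B score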
MrgX1 allo act: human MrgX1 positive allosteric modulation, primary screen; Q96LB2; MrgX1-HEK293, Fluo-4 calcium flux, FDSS; stronger effect = higher value; B-score at 10 µM; 310,000 tested, 0.63% active; AID 588675;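 active = plate-corrected calcium response at least 3 library SD above typical, normal starting fluorescence, not activating the receptor alone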;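 note: compound read alongside a low EC10 to EC30 dose of BAM8-22 agonist; peak minus trough fluorescence over baseline measured at the second addition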
MrgX1 antag conf: human MrgX1 receptor antagonism, re-confirmation screen; shares compounds with MrgX1 antagonist; MrgX1-HEK293, BAM8-22 calcium flux, Fluo-4; stronger effect = lower value; remaining BAM8-22 calcium response % of control (stronger effect = lower value), % at 10 µM; 2,300 tested, 19% active; AID 602420;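 active = remaining agonist calcium response no higher than 100% minus 3 SD of agonist-only control wells, with starting fluorescence near control levels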;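 note: agonist BAM8-22 given at a near maximal EC90 to ECmax level; peak minus minimum fluorescence divided by baseline after agonist addition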
HEK293 Ca flux: activity in parental HEK293 cells lacking MrgX1; shares compounds with MrgX1 antagonist; Fluo-4 calcium fluorescence, FDSS; fluorescence ratio F(max-min)/F0 at 10 µM; 4,000 tested, 2% active;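 active = duplicate-averaged calcium fluorescence ratio at least three times the standard deviation of buffer wells, a nonspecific response in parental cells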
HEK293 Ca counter: activity in parental HEK293 cells without MrgX1; shares compounds with MrgX1 antagonist; parental HEK293 calcium flux, Fluo-4 fluorescence ratio; stronger effect = higher value; fluorescence ratio F(max-min)/F0 at 10 µM; 4,000 tested, 0.4% active; AID 624114;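 active = calcium fluorescence ratio, averaged over duplicates, at least 3 SD of the buffer-well ratio, meaning a nonspecific response in receptor-free cells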;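 note: untransfected parental HEK293 lacking MrgX1 used as counterscreen for MrgX1 allosteric activators; fluorescence change taken during the second addition on a kinetic imager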
HEK293 Ca cntr2: MrgX1 activator counter-screen hit in parental HEK293 cells; fluorescence ratio F(max-min)/F0 at 10 µM; Fluo-4 calcium fluorescence (FDSS); stronger effect = higher value; shares compounds with MrgX1 antagonist; AID 624115; 4,000 tested, 8.7% active;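 active = calcium fluorescence ratio at least three times the spread of buffer wells, meaning a non-specific response in parental cells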
* = called active by the depositor; i = inactive; x = not tested or not shown.

SMILES	MrgX1 agonist	RGS4 inh	MrgX1 antagonist	RGS4 act	MrgX1 allo act	MrgX1 antag conf	HEK293 Ca flux	HEK293 Ca counter	HEK293 Ca cntr2
CC(C)Oc1ccc(C(=O)Nc2nnc(SCC(=O)N3CCOCC3)s2)cc1	i	i	-4.9*	i	i	i	i	i	i
C[N+]1(CC(=O)OCCCc2ccccc2)CCCCC1	i	i	i	i	i	x	x	x	x
Brc1ccc(OCCCCN2CCCCC2)cc1	i	i	i	i	i	x	x	x	x
Cc1cc(SCC(=O)Nc2cccc(S(N)(=O)=O)c2)c(C)cc1Br	i	i	-9.8*	i	i	i	i	i	i
CCOc1cc(/C=C2\C(=N)N3N=C(S(=O)(=O)CC)SC3=NC2=O)ccc1OC(=O)c1ccco1	i	i	i	i	i	x	x	x	x
Cc1ccc(-c2nc3ncccn3c2Nc2ccccc2C)o1	i	i	i	i	i	x	x	x	x
Cc1nn(CCC(=O)N2CCN(S(=O)(=O)c3ccccc3)CC2)c(C)c1C	i	i	i	i	i	x	x	x	x
O=C(CC12CC3CC(CC(C3)C1)C2)NC1CC1	i	i	i	i	i	x	x	x	x
Cc1ccc2c(c1)cc(CN(Cc1ccc3c(c1)OCO3)S(=O)(=O)c1ccccc1)c1nnnn12	i	i	-4.5*	i	i	i	i	i	i
O=C(Nc1nnc(-c2ccccn2)o1)c1cccc(Cl)c1	i	i	i	i	i	x	x	x	x
CCCCC(CC)CNC(=O)C(Cc1ccccc1)NS(=O)(=O)c1ccc2c(c1)CCC(=O)N2 (stereo not given)	i	i	i	i	i	x	x	x	x
CCn1c(SCC(=O)Nc2cc(C)on2)nc2c1c(=O)n(C)c(=O)n2C	i	i	-7*	i	i	i	i	i	i
CN1CCN(NC(=O)c2ccc(Cl)c(S(=O)(=O)Nc3ccc(Cl)cc3)c2)CC1	i	i	i	i	i	x	x	x	x
C=CCn1c(C)cc(C(=O)CSc2nc3ccccc3[nH]2)c1C	i	i	-6.7*	i	i	71%*	i	i	i
CC(=O)c1ccccc1C(=O)N(C)C1CCCN(Cc2ccccc2F)C1 (stereo not given)	i	i	-4.8*	i	i	i	i	i	45*
O=C(Nc1cc(C(F)(F)F)ccc1N1CCOCC1)c1ccc(F)cc1	i	i	i	i	i	x	x	x	x
O=C(NCc1cccnc1)/C(=C/c1ccco1)NC(=O)c1ccccc1	i	i	i	i	i	x	x	x	x
CC(=O)c1cccc(NC(=O)c2ccc3c(=O)n4c(nc3c2)CCCCC4)c1	i	i	i	i	i	x	x	x	x
Cc1ccc2sc(NC(=O)CSc3nc(C)cc(C)c3C#N)nc2c1	i	i	-6.4*	i	i	i	i	i	i
CCOC(=O)Cc1csc(NS(=O)(=O)Cc2ccccc2)n1	i	i	-12*	i	i	i	i	i	i
COc1cccc(-c2nnc(NC(=O)c3ccc(S(=O)(=O)N4CCOCC4)cc3)o2)c1	i	i	i	i	i	x	x	x	x
O=C(NCCCN1CCCC1)c1ccc2c(c1)N(Cc1ccc(F)cc1)C(=O)c1ccccc1S2=O (stereo not given)	i	i	i	i	i	x	x	x	x
Cn1c(-c2cccc(Br)c2)cnc1NCc1ccccc1O	i	i	i	i	i	x	x	x	x
Cc1cc(C)cc(N2CC(C(=O)OCC(=O)Nc3cc(C)on3)CC2=O)c1 (stereo not given)	i	i	i	i	i	x	x	x	x
CCc1nc2ccc(C(=O)NCc3ccccc3)cc2nc1CC	i	i	-8.3*	i	i	i	i	i	i
SMILES	MrgX1 agonist	RGS4 inh	MrgX1 antagonist	RGS4 act	MrgX1 allo act	MrgX1 antag conf	HEK293 Ca flux	HEK293 Ca counter	HEK293 Ca cntr2
CCC(C(=O)N1CCN(c2ncccn2)CC1)c1ccccc1 (stereo not given)	i	i	-4.6*	i	i	i	i	i	i
O=C(CCN1C(=O)c2ccccc2C1=O)Nc1sc2c(c1C(=O)NCc1ccco1)CCCC2	i	i	-4.9*	i	i	i	i	i	i
CN(C)CCCNS(=O)(=O)c1ccc(N2CCC(c3ccc(Cl)cc3)=N2)cc1	i	i	-14*	i	i	60%*	i	i	i
Cc1ccccc1OCC(=O)Nc1nnc(COc2ccccc2)s1	i	i	-8.2*	i	i	i	i	i	i
Cc1ccc(S(=O)(=O)N2CCOCC2)cc1C(=O)Nc1nc(-c2cccnc2)cs1	i	i	-13*	i	i	i	i	i	i
COc1ccc(-c2nnc3n2CCCCC3)cc1OC	i	i	i	i	i	x	x	x	x
COc1ccc(-c2cc(C(F)(F)F)n3ncc(C(=O)N4CCCCC4c4cccnc4)c3n2)cc1 (stereo not given)	i	i	-5.8*	i	i	i	i	i	i
CC12CCCC[C@@H]1CCC1C2CCC2(C)C1CC[C@@]2(O)CNCCO (stereo not given in full)	i	i	-7.8*	i	i	i	i	i	i
Cc1ccc(C(=O)NC(=S)Nc2ccccc2N2CCCC2)cc1[N+](=O)[O-]	i	i	-23*	i	i	i	i	i	i
CCCc1nnc(SCc2ccc(OCC)cc2)n1N	i	i	-4.5*	i	i	i	i	i	i
Cc1cccc(N(CC(=O)NC2CCCCC2)C(=O)c2csnn2)c1	i	i	i	i	i	x	x	x	x
CCOC(=O)C(C)Sc1nc(=O)n2ccccc2n1 (stereo not given)	i	i	-5.1*	i	i	i	i	i	i
C=CCN(C(=O)CNC(=O)c1ccco1)C(C(=O)NC1CCCCC1)c1cccnc1 (stereo not given)	i	i	i	i	i	x	x	x	x
